Nine compounds from ChEMBL document CHEMBL1132240, “Design and synthesis of modified quinolones as antitumoral acridones” (J Med Chem, 1999) can be followed below.

Test [1] relates to HL-60. In words: Cytotoxic activity against human promyelocytic leukemia HL-60 concentration of agent required to reduce cell viability by 90%. The class given is functional. In outline:
(§1)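 Modified MTT assay. Cells seeded per well with graded drug: CHO 2.5 × 10^3, B16 5 × 10^3, P388 and LLC 10^4, HL-60 and LoVo 5 × 10^4. After 68 h, MTT (2.5 mg/mL) added for 4 h at 37 °C. Formazan dissolved in DMSO and A550 read. Inhibition taken as fractional A550 decrease vs control. IC50/IC90 from Chou's median-effect equation.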

In test [2] the test system is HL-60. In words: Cytotoxic activity against human promyelocytic leukemia HL-60 concentration of agent required to reduce cell viability by 50%. The class given is functional, cell-based. In a few lines:
as §1

The test system of test [3] is P388. In words: Cytotoxic activity against murine lymphocytic leukemia P388 concentration of agent required to reduce cell viability by 50%. In kind it is functional, cell-based. The conditions noted are these: Mus musculus. In outline:
as §1

The subject of test [4] is P388. In words: Cytotoxic activity against murine lymphocytic leukemia P388 concentration of agent required to reduce cell viability by 90%. The class given is functional. The note with it: Mus musculus. In a few lines:
as §1

Test [5] has as its system B16. In words: Cytotoxic activity against solid tumor, B16 (murine melanoma) Concentration of agent required to reduce cell viability by 90%. The class given is functional. The note with it: Mus musculus. In outline:
as §1

In test [6] the test system is B16. Put plainly: Cytotoxic activity against solid tumor, B16 (murine melanoma) Concentration of agent required to reduce cell viability by 50%. The class given is functional, cell-based. The conditions noted are these: Mus musculus. In outline: as §1
The subject of test [7] is CHO. In words: Cytotoxic activity against solid tumor, CHO (Chinese hamster ovaric carcinoma) Concentration of agent required to reduce cell viability by 50%. The class given is functional, cell-based. The note with it: Cricetulus griseus. In a few lines: as §1
Test [8] relates to CHO. Put plainly: Cytotoxic activity against solid tumor, CHO (Chinese hamster ovaric carcinoma) Concentration of agent required to reduce cell viability by 90%. In kind it is functional. The note with it: Cricetulus griseus. In outline:
as §1

Test [9] has as its system HL-60. In words: Cytotoxic activity against Human promyelocytic Leukemia HL-60 Concentration of agent required to reduce cell viability by 90%. The class given is functional. In a few lines: as §1
For test [10], the system named is HL-60. In words: Relative cytotoxicity against Human promyelocytic Leukemia(HL-60) cells; Value is in range, activity expressed as IC90. In kind it is functional. In a few lines:
(§2)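 Second-stage assay on HL-60 (5 × 10^4/well) and soybean-agglutinin-negative mononuclear marrow cells (5 × 10^5/well) from six healthy donors. Four wells per concentration, 48 h at 37 °C, then [125I]iododeoxyuridine plus fluorodeoxyuridine for 18 h. Inhibition from fractional uptake decrease; IC50/IC90 by median-effect equation. Ranges are antilog(mean log ± 2SD); ratios use mean antilogs.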

Test [11] relates to HL-60. In words: Cytotoxic activity against Human promyelocytic Leukemia HL-60 Concentration of agent required to reduce cell viability by 50%. The class given is functional, cell-based. In a few lines:
as §1

The subject of test [12] is HL-60. In words: Relative cytotoxicity against Human promyelocytic Leukemia(HL-60) cells; Value is in range, activity expressed as IC50. In kind it is functional, cell-based. In a few lines:
as §2

The species named for test [13] is Homo sapiens. In words: Relative cytotoxicity against Human bone marrow samples; Value is in range, activity expressed as IC50. In kind it is functional. In outline: as §2
Test [14] is filed under the species Homo sapiens. Put plainly: Relative cytotoxicity against Human bone marrow samples; Value is in range, activity expressed as IC90. The class given is functional. In a few lines: as §2
Test [15] concerns P388. Put plainly: Cytotoxic activity against Murine Lymphocytic Leukemia P388 Concentration of agent required to reduce cell viability by 50%. In kind it is functional, cell-based. The conditions noted are these: Mus musculus. In outline:
as §1

Test [16] relates to P388. Put plainly: Cytotoxic activity Murine Lymphocytic Leukemia P388 Concentration of agent required to reduce cell viability by 90%. In kind it is functional. The note with it: Mus musculus. In a few lines:
as §1

Test [17] is described as follows: Ratio of antilog(mean log IC90 in bone marrow sample) and antolog(mean log IC90) in HL-60). In kind it is functional. In a few lines:
as §2

The nature of test [18]: Ratio of antilog(mean log IC50 in bone marrow sample) and antolog(mean log IC50) in HL-60). The class given is functional. In outline:
as §2

Test [19] in a line: Ratio of antilog(mean log IC50 in bone marrow sample) and antolog(mean log IC90) in HL-60). The class given is functional. In outline:
as §2

Test [20] concerns LoVo. In words: Cytotoxic activity against solid tumor, LoVo, (human colon adenocarcinoma) Concentration of agent required to reduce cell viability by 90%. In kind it is functional. In outline:
as §1

Test [21] concerns LoVo. In words: Cytotoxic activity against solid tumor, LoVo, (human colon adenocarcinoma) Concentration of agent required to reduce cell viability by 50%. In kind it is functional, cell-based. In outline:
as §1

The subject of test [22] is Lewis lung carcinoma cell line. Put plainly: Cytotoxic activity against solid tumor LLC(Lewis lung carcinoma), concentration of agent required to reduce cell viability by 50%. In kind it is functional, cell-based. The conditions noted are these: Mus musculus. In a few lines:
as §1

The test system of test [23] is Lewis lung carcinoma cell line. Put plainly: Cytotoxic activity against solid tumor LLC(Lewis lung carcinoma), concentration of agent required to reduce cell viability by 90%. The class given is functional. The conditions noted are these: Mus musculus. In outline:
as §1

Where only a bound is given, the exact number is not on record here.

Turning to `CCn1c2cc(Cl)c(N)cc2c(=O)c2c(OC)cc(OC)cc21`, the IC90 in test [1] was determined as 62 µM; in test [4], 33 µM. Besides, the IC50 was 16 µM in test [2] and 14 µM in test [3].

As for `COc1cc(O)c2c(=O)c3cc(N)c(N4CCN(C)CC4)cc3n(C)c2c1`, the IC90 stood at 33 µM in test [1] and 6.8 µM in test [4]. For the same compound, the IC50 in [2] came to 23 µM; in [3] it was 3.4 µM.

In the case of `CCN(CC)CCn1c2cc(N3CCN(C)CC3)c(N)cc2c(=O)c2c(OC)cc(OC)cc21`, the IC90 in test [1] was found to be 17 µM; in [4], 5.8 µM. For the same compound, the values for the IC50 in [2] and in test [3] were 8.3 µM and 3.4 µM, respectively.

As for `CCn1c2cc(N3CCC(O)CC3)c(N)cc2c(=O)c2c(O)cc(O)cc21`, the IC90 in test [5] is above 50 µM; in test [8] it was 38 µM; in [9], 9.2 µM; in test [10], 11.7 µM; in test [14], 15.9 µM; in [16] it was 9.4 µM. For the same compound, the IC50 stood at 26 µM in test [6]; 9.9 µM in test [7]; 5.4 µM in test [11]; 6.64 µM in test [12]; 1.8 µM in [13]; 3.4 µM in [15]. The Ratio in test [17] amounted to 1.5; in test [18] it was 0.4; in [19], 0.2.

For `CCn1c2cc(Cl)c(N)cc2c(=O)c2c(O)cc(O)cc21`, the IC90 was 28 µM in [5]; 71 µM in test [8]; 74 µM in test [9]; 97.5 µM in test [10]; 74.1 µM in test [14]; above 100 µM in test [20]. The results for the IC90 in [23] and in [16] were above 100 µM and 13 µM, respectively. The IC50 worked out at 2.8 µM in test [6]; 5.8 µM in test [7]; 13 µM in test [11]; 17 µM in test [12]; 7.08 µM in test [13]; 15 µM in test [21]. Moreover, the figures for the IC50 in test [22] and in test [15] were 16 µM and 1.6 µM, respectively. Also, the values for the Ratio in [17], in test [18] and in test [19] were 0.5, 0.6 and 0.1, respectively.

Consider `CCn1c2cc(Cl)c(N)cc2c(=O)c2c(O)cc(OC)cc21`, for which, in [3], inhibition was half-maximal at 16 µM (IC50). Also, in test [4], the IC90 is above 100 µM.

For the compound `CCN(CC)CCNc1cc2c(cc1N)c(=O)c1c(O)cc(O)cc1n2CC`, the 90% effect concentration (IC90) in test [5] was found to be 38 µM; in [8], 17 µM; in [9], 46 µM; in test [20], 30 µM; in test [23] it was 46 µM; in test [16] it was 11 µM. Further, the IC50 in test [6] came to 10 µM; in test [7] it was 8.1 µM; in test [11], 19 µM; in [21] it was 19 µM; in test [22], 25 µM; in [15], 4.3 µM.

As for `CCN(CC)CCn1c2cc(Cl)c(N)cc2c(=O)c2c(OC)cc(OC)cc21`, the results for the IC90 in test [1] and in test [4] were 29 µM and 14 µM, respectively. Also, the IC50 in test [2] worked out at 8.6 µM; in [3], 4.3 µM.

On to `CCn1c2cc(N3CCN(C)CC3)c(N)cc2c(=O)c2c(OC)cc(OC)cc21`, for which the IC90 turned out to be 99 µM in test [1] and 26 µM in [4]. Further, the IC50 was 61 µM in test [2] and 16 µM in test [3].

In general, IC90 refers to the point of the concentration-response curve where the effect stands at 90%. Higher therefore signals a need for much substance. What is called IC50 is the point on the concentration scale where inhibition reaches its midpoint. High values mean lower potency, low ones higher potency.
